Laboratory results taken from ChEMBL document CHEMBL2069306, “Sequences in the HSP90 promoter form G-quadruplex structures with selectivity for disubstituted phenyl bis-oxazole derivatives” (Bioorg Med Chem Lett, 2012).

Columns and labels:
[1] = system: Nucleic Acid; assay: Binding affinity to HSP90A quadruplex DNA assessed as change in melting temperature at 1 uM by FRET melting assay; format: nucleic-acid assay; details: Homo sapiens
Method in brief: (§1)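 FAM/TAMRA dual-labelled oligonucleotides diluted to 400 nM in 60 mM potassium cacodylate pH 7.4. Annealed at 95 °C for 10 min, then cooled to RT over 3–3.5 h. Compound diluted from a 1 mM stock (10% DMSO/90% 1 mM HCl) to 2× in buffer and mixed 1:1 with DNA. Fluorescence read every 0.5 °C over 30–100 °C with a 30 s hold. ΔTm from curve fitting; triplicate.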

[2] = system: Nucleic Acid; assay: Binding affinity to double stranded DNA assessed as change in melting temperature at 2 uM by FRET melting assay; format: nucleic-acid assay; method in brief: as §1
[3] = system: Nucleic Acid; assay: Binding affinity to human G4 telomeric quadruplex DNA assessed as change in melting temperature at 1 uM by FRET melting assay; format: nucleic-acid assay; method in brief: as §1
[4] = system: Nucleic Acid; assay: Binding affinity to double stranded DNA assessed as change in melting temperature at 1 uM by FRET melting assay; format: nucleic-acid assay; method in brief: as §1
[5] = system: Nucleic Acid; assay: Binding affinity to HSP90B quadruplex DNA assessed as change in melting temperature at 1 uM by FRET melting assay; format: nucleic-acid assay; details: Homo sapiens; method in brief: as §1
[6] = system: Nucleic Acid; assay: Binding affinity to HSP90B quadruplex DNA assessed as change in melting temperature at 2 uM by FRET melting assay; format: nucleic-acid assay; details: Homo sapiens; method in brief: as §1
[7] = system: Nucleic Acid; assay: Binding affinity to HSP90A quadruplex DNA assessed as change in melting temperature at 2 uM by FRET melting assay; format: nucleic-acid assay; details: Homo sapiens; method in brief: as §1
[8] = system: Nucleic Acid; assay: Binding affinity to human G4 telomeric quadruplex DNA assessed as change in melting temperature at 2 uM by FRET melting assay; format: nucleic-acid assay; method in brief: as §1
[9] = system: duplex DNA; assay: Binding affinity to duplex DNA assessed as change in melting temperature at 3 uM by FRET melting assay; details: Homo sapiens
[10] = system: MIA PaCa-2; assay: Antiproliferative activity against human MIAPaCa2 cells after 96 hrs by neubauer haemocytometer analysis; format: functional, cell-based; details: in the assay text read “sulforhodamine B assay” for “neubauer haemocytometer analysis”
Method in brief: (§2)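 Cancer lines seeded at 1000–4000 cells/well and WI38 fibroblasts at 6000/well, then grown 24 h. Compound added over a concentration range for 96 h. Cells fixed with 10% TCA (30 min, 4 °C), stained with 0.4% sulforhodamine B (15 min, RT), dye solubilized in 10 mM Tris base, A540 read. Normalized to untreated cells; IC50 interpolated at 50% absorbance. Triplicate.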

[11] = system: Nucleic Acid; assay: Binding affinity to c-kit2 quadruplex DNA assessed as change in melting temperature at 2 uM by FRET melting assay; format: nucleic-acid assay; details: Homo sapiens; method in brief: as §1
[12] = system: Nucleic Acid; assay: Binding affinity to c-kit2 quadruplex DNA assessed as change in melting temperature at 1 uM by FRET melting assay; format: nucleic-acid assay; details: Homo sapiens; method in brief: as §1
[13] = Antiproliferative activity against human 786-O cells after 96 hrs by neubauer haemocytometer analysis; format: functional, cell-based; details: 786-0; in the assay text read “sulforhodamine B assay” for “neubauer haemocytometer analysis”; method in brief: as §2
[14] = system: WI-38; assay: Antiproliferative activity against human WI38 cells after 96 hrs by neubauer haemocytometer analysis; format: cell-based; details: in the assay text read “sulforhodamine B assay” for “neubauer haemocytometer analysis”; method in brief: as §2
[15] = system: A549; assay: Antiproliferative activity against human A549 cells after 96 hrs by neubauer haemocytometer analysis; format: functional, cell-based; details: in the assay text read “sulforhodamine B assay” for “neubauer haemocytometer analysis”; method in brief: as §2
[16] = system: Nucleic Acid; assay: Binding affinity to k-ras quadruplex DNA assessed as change in melting temperature at 2 uM by FRET melting assay; format: nucleic-acid assay; details: Homo sapiens; method in brief: as §1
[17] = system: duplex DNA; assay: Binding affinity to duplex DNA assessed as change in melting temperature at 3 uM by FRET melting assay; details: Homo sapiens; remark: listed apart in the source
[18] = system: Nucleic Acid; assay: Binding affinity to human 21-mer telomeric quadruplex F21T DNA assessed as change in melting temperature at 1 uM by FRET melting assay; format: nucleic-acid assay; method in brief: as §1
[19] = system: Nucleic Acid; assay: Binding affinity to k-ras quadruplex DNA assessed as change in melting temperature at 1 uM by FRET melting assay; format: nucleic-acid assay; details: Homo sapiens; method in brief: as §1
[20] = system: MCF7; assay: Antiproliferative activity against human MCF7 cells after 96 hrs by neubauer haemocytometer analysis; format: functional, cell-based; details: in the assay text read “sulforhodamine B assay” for “neubauer haemocytometer analysis”; method in brief: as §2
[21] = system: Nucleic Acid; assay: Binding affinity to human 21-mer telomeric quadruplex F21T DNA assessed as change in melting temperature at 2 uM by FRET melting assay; format: nucleic-acid assay; method in brief: as §1
[22] = system: duplex DNA; assay: Binding affinity to duplex DNA assessed as change in melting temperature at 3 uM by FRET melting assay; details: Homo sapiens; remark: listed apart in the source
[23] = Antiproliferative activity against human RCC4 cells after 96 hrs by neubauer haemocytometer analysis; format: functional, cell-based; details: in the assay text read “sulforhodamine B assay” for “neubauer haemocytometer analysis”; method in brief: as §2

ΔTm [1]	ΔTm [2]	ΔTm [3]	ΔTm [4]	ΔTm [5]	ΔTm [6]	ΔTm [7]	ΔTm [8]	SMILES	also measured
8 °C	1 °C	3 °C	1 °C	9 °C	11 °C	9 °C	7 °C	c1cc(-c2cnc(-c3ccc(CN4CCCCCC4)cc3)o2)cc(-c2cnc(-c3ccc(CN4CCCCCC4)cc3)o2)c1	–
7 °C	0 °C	< 2 °C	0 °C	3 °C	12 °C	16 °C	2 °C	CN1CCN(Cc2ccc(-c3ncc(-c4cccc(-c5cnc(-c6ccc(CN7CCN(C)CC7)cc6)o5)c4)o3)cc2)CC1	–
5 °C	1 °C	< 2 °C	1 °C	3 °C	6 °C	8 °C	< 2 °C	c1cc(-c2cnc(-c3cccc(CN4CCCCC4)c3)o2)cc(-c2cnc(-c3cccc(CN4CCCCC4)c3)o2)c1	–
5 °C	0 °C	2 °C	0 °C	2 °C	5 °C	19 °C	15 °C	c1cc(-c2cnc(-c3ccc(OCCCCN4CCCC4)cc3)o2)cc(-c2cnc(-c3ccc(OCCCCN4CCCC4)cc3)o2)c1	–
6 °C	0 °C	< 2 °C	0 °C	5 °C	6 °C	6 °C	2 °C	c1cc(-c2cnc(-c3ccc(CN4CCOCC4)cc3)o2)cc(-c2cnc(-c3ccc(CN4CCOCC4)cc3)o2)c1	–

The remaining lines, values behind:

SMILES	ΔTm [1]	ΔTm [2]	ΔTm [3]	ΔTm [4]	ΔTm [5]	ΔTm [6]	ΔTm [7]	ΔTm [8]	also measured
CC(C)N(Cc1ccc(-c2ncc(-c3cccc(-c4cnc(-c5ccc(CN(C(C)C)C(C)C)cc5)o4)c3)o2)cc1)C(C)C	8 °C	1 °C	< 2 °C	1 °C	8 °C	9 °C	8 °C	2 °C	–
c1cc(-c2cnc(-c3ccc(OCCCN4CCCC4)cc3)o2)cc(-c2cnc(-c3ccc(OCCCN4CCCC4)cc3)o2)c1	7 °C	0 °C	< 2 °C	0 °C	2 °C	6 °C	14 °C	< 2 °C	–
c1cc(-c2cnc(-c3ccc(OCCN4CCCC4)cc3)o2)cc(-c2cnc(-c3ccc(OCCN4CCCC4)cc3)o2)c1	7 °C	0 °C	< 2 °C	0 °C	2 °C	6 °C	14 °C	< 2 °C	–
CN1CCN(CCc2ccc(-c3ncc(-c4cccc(-c5cnc(-c6ccc(CCN7CCN(C)CC7)cc6)o5)c4)o3)cc2)CC1	14 °C	0 °C	< 2 °C	0 °C	2 °C	7 °C	23 °C	2 °C	ΔTm [9]: < 1 °C; IC50 [10]: 1.25 µmol; ΔTm [11]: 2 °C; ΔTm [12]: < 2 °C; IC50 [13]: 1.33 µmol; IC50 [14]: 2.59 µmol; IC50 [15]: 1.02 µmol; ΔTm [16]: 17 °C; ΔTm [17]: < 1 °C; ΔTm [18]: < 2 °C; ΔTm [19]: 7 °C; IC50 [20]: 1.32 µmol; ΔTm [21]: 2 °C; ΔTm [22]: < 1 °C; IC50 [23]: 0.94 µmol
c1cc(-c2cnc(-c3ccc(CN4CCCC4)cc3)o2)cc(-c2cnc(-c3ccc(CN4CCCC4)cc3)o2)c1	7 °C	0 °C	2 °C	0 °C	2 °C	4 °C	14 °C	6 °C	–
CN1CCN(CCc2ccc(-c3ncc(-c4ccc(-c5cnc(-c6ccc(CCN7CCN(C)CC7)cc6)o5)cc4)o3)cc2)CC1	–	–	–	–	–	< 5 °C	< 5 °C	–	ΔTm [11]: < 5 °C; ΔTm [16]: < 5 °C; ΔTm [21]: < 5 °C
